A short description of data set [1]: Stability of the compound in amophous solid form at ambient temperature incubated for 16 days. It is filed as physicochemical. Conditions: 384 h.
Data set [2] is described as follows: Drug metabolism in C57BL/6 mouse plasma assessed as half life for isoliquiritigenin formation by UPLC analysis. It counts as ADME, cell-free. Put shortly:
(§1)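 Mouse plasma (cardiac puncture, heparin, spun 2000g 10 min 4 °C) or lung homogenate in 0.9% saline (spun 400g 5 min), n = 3 mice, stored −80 °C. 27 μL matrix plus 5 μL of 1 mM prodrug in PBS pH 7.4, 37 °C; lung 5–20 min, plasma 40–240 min. Stopped with CH3CN, centrifuged, UPLC at 360 nm with Fmoc-glycine reference; remaining fraction from prodrug/parent AUC ratio.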

Data set [3] can be described thus: Stability of the compound in pH 7.4 phosphate buffer solution at -20 degC incubated for 16 days. It is filed as physicochemical.
A short description of data set [4]: Solubility in pH 7.4 PBS at 3.83 mg in 100 ul solution sonicated for 5 mins followed by incubation at room temperature for 30 mins. It is filed as physicochemical. The procedure, abridged: (§2)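 Solid suspended in PBS pH 7.4 at the stated amount and volume, sonicated 5 min, held 30 min at room temperature, then diluted 1:1 stepwise until a clear solution. Solubility judged by visual inspection as partial or soluble.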

The test system of data set [5] is Mus musculus. Description: Reduction in IL6 gene expression in lungs of C57BL/6 mouse infected with Influenza A virus (A/Puerto Rico/8/1934(H1N1)) at 10 mg/kg, ip starting on the same day as infection and continued daily until day 3 postinfection by real-time PCR analysis. It is filed as functional. The arrangement: scale not given: the % may be the effect or the level left. The procedure, abridged: (§3)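 Female C57BL/6 mice, 6–8 weeks old, infected intranasally with PR8 and given 10 mg/kg in saline by ip injection. On day 3 p.i., lungs were homogenized in Ribozol. 500 ng RNA was reverse-transcribed and run in SYBR green qPCR. Fold change versus uninfected mice was calculated by 2ΔΔCt with 18S normalization. Means ± SD from three experiments, 3–4 mice per group.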
(In general: Quantitative PCR measures a nucleic acid by following its amplification.)

Data set [6] in a line: Solubility in pH 7.4 PBS at 3.83 mg in 400 ul solution sonicated for 5 mins followed by incubation at room temperature for 30 mins. It counts as physicochemical. Put shortly: as §2
In data set [7] the test system is Mus musculus. Description: Reduction in CCL4 gene expression in lungs of C57BL/6 mouse infected with Influenza A virus (A/Puerto Rico/8/1934(H1N1)) at 10 mg/kg, ip starting on the same day as infection and continued daily until day 3 postinfection by real-time PCR analysis. It counts as functional. More on the design: scale not given: the % may be the effect or the level left. Put shortly: as §3

Data set [8] is described as follows: Solubility in pH 7.4 PBS at 3.83 mg in 200 ul solution sonicated for 5 mins followed by incubation at room temperature for 30 mins. It is filed as physicochemical. The procedure, abridged: as §2
Data set [9] is described as follows: Drug metabolism in C57BL/6 mouse lung extracts assessed as half life for isoliquiritigenin formation by UPLC analysis. It is filed as ADME, tissue-based. Put shortly:
as §1

Data set [10] is described as follows: Stability in pH 7.4 PBS buffer at 37 degC incubated for 24 hrs by UPLC analysis. It is filed as physicochemical. Particulars: pH 7.4, 24 h.
Data set [11] can be described thus: Stability of the compound in pH 7.4 phosphate buffer solution at 4 degC incubated for 16 days. It counts as physicochemical.
The nature of data set [12]: Solubility in pH 7.4 PBS sonicated for 5 mins followed by incubation at room temperature for 30 mins. It is filed as physicochemical. The procedure, abridged:
as §2

Data set [13] in a line: Stability of the compound in amophous solid form at -20 degC incubated for 16 days. It counts as physicochemical.
In data set [14] the test system is Influenza A virus. The data set is described as follows: Antiviral activity against Influenza A virus (A/Puerto Rico/8/1934(H1N1)) infected in MDCK cells infected with supernatants from virus-infected human Calu3 cells treated with compound for 2 days assessed as reduction in viral replication by crystal violet staining based viral plaque assay. It is filed as functional, organism-based. Particulars: 48 h.

Data set [15] can be described thus: Solubility in pH 7.4 PBS at 0.5 mg in 2 ul solution sonicated for 5 mins followed by incubation at room temperature for 30 mins. It is filed as physicochemical. Put shortly:
as §2

Data set [16] can be described thus: Solubility in pH 7.4 PBS at 0.5 mg in 128 ul solution sonicated for 5 mins followed by incubation at room temperature for 30 mins. It counts as physicochemical. The procedure, abridged:
as §2

Data set [17] can be described thus: Solubility in pH 7.4 PBS at 0.5 mg in 4 ul solution sonicated for 5 mins followed by incubation at room temperature for 30 mins. It is filed as physicochemical. The procedure, abridged: as §2
Data set [18] in a line: Solubility in pH 7.4 PBS at 0.5 mg in 64 ul solution sonicated for 5 mins followed by incubation at room temperature for 30 mins. It is filed as physicochemical. The procedure, abridged: as §2
Data set [19] is described as follows: Solubility in pH 7.4 PBS at 0.5 mg in 32 ul solution sonicated for 5 mins followed by incubation at room temperature for 30 mins. It counts as physicochemical. Put shortly: as §2
Data set [20] in a line: Solubility in pH 7.4 PBS at 0.5 mg in 16 ul solution sonicated for 5 mins followed by incubation at room temperature for 30 mins. It counts as physicochemical. Put shortly: as §2
Data set [21] in a line: Solubility in pH 7.4 PBS at 0.5 mg in 8 ul solution sonicated for 5 mins followed by incubation at room temperature for 30 mins. It is filed as physicochemical. The procedure, abridged:
as §2

Where [22] appears, read: phosphate buffer solution, pH 7.4, read-out: Stability.

≈ marks a conversion by molar mass, not a printed value.

Usually solubility stands for how much of the substance goes into solution per volume. For the compound `N.O=C(/C=C/c1ccc(OCOP(=O)(O)O)cc1)c1ccc(O)cc1O`, the Stability in [1] was 2 weeks; in data set [3] (buffer, pH 7.4, 384 h), “Stable”; in data set [10] it was “Stable”; in [11] (buffer, pH 7.4, 384 h), “Stable”; in data set [13] (384 h) it was 6 months. Moreover, the values for the t1/2 in data set [2] and in [9] were 100 min and 10.8 min, respectively. Besides, the solubility at 0.5 h in data set [4] was 100 mM; in data set [6], 25 mM; in data set [8], 50 mM; in data set [12], 25 mM. The results for the Activity in data set [5] and in data set [7] were 80% and 62.5%, respectively.

For the compound `O=C(/C=C/c1ccc(OCOP(=O)(O)O)cc1)c1ccc(O)cc1O`, the remaining at 384 h in data set [3] (setting [22]) stood at 80%; in data set [11] (setting [22]) it was 60%; in [13] (amorphous solid form, read-out: Stability) it was 80%.

For orientation: EC50 means the concentration that produces a half-maximal response. For the compound `O=C(/C=C/c1ccc(O)cc1)c1ccc(O)cc1O` [ISOLIQUIRITIGENIN], the EC50 in data set [14] came to 24.7 µM. The solubility at 0.5 h in data set [15] amounted to 1000 mM (≈ 256 mg/mL); in [16], 15.3 mM (≈ 3.92 mg/mL); in data set [17], 500 mM (≈ 128 mg/mL); in data set [18] it was 31.2 mM (≈ 8 mg/mL); in data set [19], 62.5 mM (≈ 16 mg/mL); in data set [20], 125 mM (≈ 32 mg/mL). For the same compound, the solubility at 0.5 h in [21] is 250 mM (≈ 64.1 mg/mL); in data set [12] it was 0.0153 mM (≈ 0.00392 mg/mL). Also, the Stability result in data set [9] and in [10] was “Stable” in each case.

For the origin of these results see ChEMBL document CHEMBL4270484, “Synthesis and Characterization of a Phosphate Prodrug of Isoliquiritigenin” (J Nat Prod, 2017).
